In ChEMBL document CHEMBL3867488 (ACS Med Chem Lett, 2016):

What was measured:
[1] = target: T1, Oxysterols receptor LXR-beta (Homo sapiens) (UniProt P55055); assay: Agonist activity at human LXR-beta expressed in African green monkey CV1 cells measured after 18 to 20 hrs by luciferase reporter gene assay relative to pan agonist 1-(2,4-difluorobenzyl)-2-oxo-6-(4-phenoxyphenyl)-4-(trifluoromethyl)-1,2-dihydropyridine-3-carbonitrile; assay type: cell-based; details: CV-1
T1 sequence (whole entry): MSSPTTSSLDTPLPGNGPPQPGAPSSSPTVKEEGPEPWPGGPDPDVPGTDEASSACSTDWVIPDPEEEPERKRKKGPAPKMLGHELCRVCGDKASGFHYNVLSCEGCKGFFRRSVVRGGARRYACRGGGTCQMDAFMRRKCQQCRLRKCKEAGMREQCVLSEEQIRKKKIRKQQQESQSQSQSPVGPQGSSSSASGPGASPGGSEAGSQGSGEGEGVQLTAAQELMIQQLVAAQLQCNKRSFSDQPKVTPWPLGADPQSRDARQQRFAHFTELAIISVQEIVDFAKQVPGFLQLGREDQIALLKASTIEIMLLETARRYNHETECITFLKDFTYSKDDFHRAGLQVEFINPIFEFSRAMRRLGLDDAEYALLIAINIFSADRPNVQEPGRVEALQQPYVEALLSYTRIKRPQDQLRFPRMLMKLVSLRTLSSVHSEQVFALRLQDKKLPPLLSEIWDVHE

[2] = target: T2, Oxysterols receptor LXR-beta (Homo sapiens, UniProt P55055); assay: Agonist activity at human LXR-beta expressed in African green monkey CV1 cells measured after 18 to 20 hrs by luciferase reporter gene assay; assay type: cell-based, CV-1
T2 sequence (P55055 whole entry): T1 sequence (whole entry)

[3] = target: Retinoic acid receptor RXR-alpha/oxysterols receptor LXR-beta (Homo sapiens, UniProt P55055); assay: Displacement of [3H]-24,25-epoxycholesterol from human LXRbeta/RXRalpha expressed in baculovirus infected Sf9 cells by scintillation proximity analysis
Summary of the method: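 Binding affinity measured using full-length LXRα–RXRα and LXRβ–RXRα heterodimers.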

[4] = target: T3, Oxysterols receptor LXR-alpha (Homo sapiens, UniProt Q13133); assay: Agonist activity at human LXR-alpha expressed in African green monkey CV1 cells measured after 18 to 20 hrs by luciferase reporter gene assay relative to pan agonist 1-(2,4-difluorobenzyl)-2-oxo-6-(4-phenoxyphenyl)-4-(trifluoromethyl)-1,2-dihydropyridine-3-carbonitrile; assay type: cell-based; details: CV-1, human; read-out: Efficacy
T3 sequence (Q13133 whole entry): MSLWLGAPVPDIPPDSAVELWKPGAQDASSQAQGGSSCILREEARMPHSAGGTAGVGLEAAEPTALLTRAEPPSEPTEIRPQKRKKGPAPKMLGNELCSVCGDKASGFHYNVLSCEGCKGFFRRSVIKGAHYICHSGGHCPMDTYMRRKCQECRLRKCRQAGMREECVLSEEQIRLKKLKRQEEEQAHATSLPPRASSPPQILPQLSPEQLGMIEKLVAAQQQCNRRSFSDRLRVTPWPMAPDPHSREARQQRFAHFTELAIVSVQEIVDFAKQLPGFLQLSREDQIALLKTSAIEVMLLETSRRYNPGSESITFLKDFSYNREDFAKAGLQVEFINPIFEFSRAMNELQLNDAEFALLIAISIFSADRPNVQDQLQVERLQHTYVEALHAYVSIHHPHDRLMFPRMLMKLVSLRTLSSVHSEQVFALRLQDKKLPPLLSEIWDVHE

[5] = target: T2, Oxysterols receptor LXR-beta; assay: Agonist activity at LXR-beta in human HeLa cells assessed as induction of ABCA1 by beta-galactosidase/luciferase reporter gene assay; assay type: cell-based
Summary of the method: (§1)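 HeLa cells carrying endogenous LXRα and LXRβ receptors, transfected with an ABCA1 LXREx3 reporter construct; agonist-driven reporter induction measured.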

[6] = target: T1, Oxysterols receptor LXR-beta (Homo sapiens); assay: Agonist activity at LXR-beta in human HeLa cells assessed as induction of ABCA1 by beta-galactosidase/luciferase reporter gene assay relative to control; assay type: cell-based; summary of the method: as §1
[7] = target: T1, Oxysterols receptor LXR-beta (Homo sapiens); assay: (§2) Agonist activity at LXR-beta in human whole blood assessed as ABCA1 gene induction by measuring ABCA1 mRNA level after 4 hrs by SYBR-Green dye-based Q-PCR analysis relative to pan agonist 2-(4-(5-(5-cyano-1-(2,4-difluorobenzyl)-6-oxo-4-(trifluoromethyl)-1,6-dihydropyridin-2-yl)thiophen-2-yl)-3-methylphenyl)acetic acid; assay type: tissue-based
[8] = target: Alpha-1-acid glycoprotein 1 (Homo sapiens, UniProt P02763); assay: Binding affinity to human alpha-1-AGP at 1 uM measured after 4 hrs by equilibrium dialysis method relative to control; assay type: ADME; details: isolated protein, 4 h, 1 µM
Albumin = Albumin (Homo sapiens, UniProt P02768); assay: Binding affinity to human serum albumin at 1 uM measured after 4 hrs by equilibrium dialysis method relative to control; assay type: ADME; details: isolated protein, 4 h, 1 µM
[9] = Agonist activity at LXR-beta in cynomolgus monkey whole blood assessed as ABCA1 gene induction by measuring ABCA1 mRNA level after 4 hrs by SYBR-Green dye-based Q-PCR analysis; assay type: tissue-based; details: Macaca fascicularis
Macaca fascicularis = organism: Macaca fascicularis; assay: Agonist activity at LXR-beta in cynomolgus monkey whole blood assessed as ABCA1 gene induction by measuring ABCA1 mRNA level after 4 hrs by SYBR-Green dye-based Q-PCR analysis relative to control; assay type: tissue-based
Cynomolgus monkey [10] = assay: In vivo agonist activity at LXR-beta in cynomolgus monkey assessed as ABCG1 gene induction by measuring total RNA level at 1 mg/kg, po qd administered via gavage for 14 days measured after 5 to 6 hrs of last-dose relative to control; assay type: functional, Macaca fascicularis
Summary of the method: (§3)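 Cynomolgus monkeys dosed daily for 14 days. ABCG1 mRNA induction measured in blood cells on day 14 and expressed as fold change. Plasma drug concentration taken about 5 h post-dose. Plasma triglycerides also measured against baseline, with significance by ANOVA.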

[11] = Effect on plasma triglyceride level in cynomolgus monkey at 1 mg/kg, po qd administered via gavage for 14 days measured after 24 hrs of last-dose relative to base line; assay type: ADME, organism-based, Macaca fascicularis; details: in vivo
Summary of the method: (§4)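 Cynomolgus monkeys dosed daily for 14 days. On day 14, plasma drug concentration was taken 5 h post-dose. Plasma triglycerides were expressed as % elevation over baseline, with significance tested by ANOVA (p < 0.05).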

[12] = Plasma concentration in cynomolgus monkey at 0.1 mg/kg, po qd administered via gavage for 14 days measured after 5 hrs of last-dose by LC/MS/MS analysis; assay type: ADME, organism-based, Macaca fascicularis; summary of the method: as §4
Cynomolgus monkey [13] = assay: In vivo agonist activity at LXR-beta in cynomolgus monkey assessed as ABCG1 gene induction by measuring total RNA level at 0.1 mg/ kg, po qd administered via gavage for 14 days measured 5 to 6 hrs post-dose; assay type: functional, Macaca fascicularis; summary of the method: as §3
Cynomolgus monkey [14] = assay: In vivo agonist activity at LXR-beta in cynomolgus monkey assessed as ABCG1 gene induction by measuring total RNA level at 0.3 mg/ kg, po qd administered via gavage for 14 days measured 5 to 6 hrs post-dose; assay type: functional, Macaca fascicularis; summary of the method: as §3
[15] = Effect on plasma triglyceride level in cynomolgus monkey at 0.1 mg/kg, po qd administered via gavage for 14 days measured after 24 hrs of last-dose relative to base line; assay type: ADME, organism-based, Macaca fascicularis; details: in vivo
Summary of the method: (§5)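 Cynomolgus monkeys dosed for 14 days, with groups at 0.1, 0.3 and 1 mg/kg. Plasma triglycerides expressed as percent change over baseline, with significance by ANOVA. Plasma drug exposure sampled 5 h post-dose. ABCG1 induction in blood cells monitored in the same animals.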

[16] = Effect on plasma triglyceride level in cynomolgus monkey at 0.3 mg/kg, po qd administered via gavage for 14 days measured after 24 hrs of last-dose relative to base line; assay type: ADME, organism-based, Macaca fascicularis; details: in vivo; summary of the method: as §5
[17] = target: T1, Oxysterols receptor LXR-beta (Homo sapiens); assay: as §2, with “as ABCG1” for “as ABCA1”; assay type: tissue-based

Chain of Retinoic acid receptor RXR-alpha/oxysterols receptor LXR-beta (P19793 whole entry, one chain of several): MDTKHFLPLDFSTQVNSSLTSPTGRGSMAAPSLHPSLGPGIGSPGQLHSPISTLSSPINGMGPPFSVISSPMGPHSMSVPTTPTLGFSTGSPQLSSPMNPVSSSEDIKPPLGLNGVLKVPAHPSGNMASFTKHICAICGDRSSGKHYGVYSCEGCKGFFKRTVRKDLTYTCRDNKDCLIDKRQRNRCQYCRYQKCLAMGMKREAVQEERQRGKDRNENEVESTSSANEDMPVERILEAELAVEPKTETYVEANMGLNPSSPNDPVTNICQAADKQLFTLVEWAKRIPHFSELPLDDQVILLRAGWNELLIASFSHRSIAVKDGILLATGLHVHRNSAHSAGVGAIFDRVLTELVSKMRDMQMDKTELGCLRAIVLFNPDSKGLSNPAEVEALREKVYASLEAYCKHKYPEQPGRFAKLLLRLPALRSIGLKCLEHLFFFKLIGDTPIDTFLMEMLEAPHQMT
Chain of Albumin (P02768 whole entry): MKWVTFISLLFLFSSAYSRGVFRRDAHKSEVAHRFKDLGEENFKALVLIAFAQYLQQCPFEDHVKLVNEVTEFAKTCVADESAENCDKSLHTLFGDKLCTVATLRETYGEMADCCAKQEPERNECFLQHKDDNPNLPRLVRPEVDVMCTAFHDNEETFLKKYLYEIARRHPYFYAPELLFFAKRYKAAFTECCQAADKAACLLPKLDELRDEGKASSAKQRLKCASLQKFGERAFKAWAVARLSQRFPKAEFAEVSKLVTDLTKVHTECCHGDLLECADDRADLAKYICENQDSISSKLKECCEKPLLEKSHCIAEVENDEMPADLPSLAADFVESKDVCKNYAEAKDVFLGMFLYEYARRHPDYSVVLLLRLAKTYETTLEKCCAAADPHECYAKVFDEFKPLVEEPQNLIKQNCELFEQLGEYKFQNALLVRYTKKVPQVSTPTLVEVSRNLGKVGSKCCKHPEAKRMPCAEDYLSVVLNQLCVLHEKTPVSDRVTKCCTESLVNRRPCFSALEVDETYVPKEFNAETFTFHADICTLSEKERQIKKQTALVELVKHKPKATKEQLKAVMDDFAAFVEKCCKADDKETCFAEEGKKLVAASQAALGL
Chain of Alpha-1-acid glycoprotein 1 (P02763 whole entry): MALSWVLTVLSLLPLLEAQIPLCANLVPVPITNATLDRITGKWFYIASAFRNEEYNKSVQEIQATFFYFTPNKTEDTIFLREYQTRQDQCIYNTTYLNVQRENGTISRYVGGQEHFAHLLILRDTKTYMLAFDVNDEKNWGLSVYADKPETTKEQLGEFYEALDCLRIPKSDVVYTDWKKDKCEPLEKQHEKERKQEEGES

`CC(C)(O)c1cn(-c2ccc(-c3cc(F)c(CO)c(S(C)(=O)=O)c3)cc2F)c(C(C)(C)c2c(Cl)cccc2Cl)n1` [BMS-852927] showed an Efficacy [1] of 88%, an EC50 [2] of 24 nM and a Ki [3] of 12 nM. The Emax [4] was 20%, the EC50 [5] was 0.6 nM and the Efficacy [6] was 29%. The Efficacy [7] was 26%, the PB [8] was 97.3% and the PB (Albumin) was 96.6%. The EC50 [9] was 5 nM, the Efficacy (Macaca fascicularis) was 32% and the “fold change (FC)” value (Cynomolgus monkey [10]) was 11. For the same molecule, the Activity [11] was 10%, the concentration at 5 h [12] was 7.5 nM and the “fold change (FC)” value (Cynomolgus monkey [13]) was 4.7. The “fold change (FC)” value (Cynomolgus monkey [14]) was 15, the Activity [15] was 20% and the Activity [16] was 8%. It also gave an Efficacy [17] of 26%.
